Data: ChEMBL document CHEMBL1152508, “Interaction of drug based binuclear mixed-ligand complexes with DNA” (2009)

Experiments:
Format in all cases: functional
Staphylococcus aureus = test: Antibacterial activity against Staphylococcus aureus after 24 hrs by twofold serial dilution method
Summary of the method: (§1)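 Bacteria activated by inoculation into luria broth for 24 h at 30 °C. Compounds dissolved in DMSO, then diluted in luria broth as twofold serial concentrations. Test cultures incubated 24 h at 37 °C. MIC taken as the lowest concentration giving complete inhibition of growth.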

Pseudomonas aeruginosa = test: Antibacterial activity against Pseudomonas aeruginosa after 24 hrs by twofold serial dilution method; summary of the method: as §1
Bacillus subtilis = test: Antibacterial activity against Bacillus subtilis after 24 hrs by twofold serial dilution method; summary of the method: as §1
Escherichia coli = test: Antibacterial activity against Escherichia coli after 24 hrs by twofold serial dilution method; summary of the method: as §1
Serratia marcescens = test: Antibacterial activity against Serratia marcescens after 24 hrs by twofold serial dilution method; summary of the method: as §1

| Structure (SMILES) | Activity (Staphylococcus aureus) | Activity (Pseudomonas aeruginosa) | Activity (Bacillus subtilis) | Activity (Escherichia coli) | Activity (Serratia marcescens) |
| --- | --- | --- | --- | --- | --- |
| COc1ccc(/C=N/CC/N=C/c2ccc(OC)cc2)cc1 | 1687 µM | 1855 µM | 1518 µM | 2193 µM | 1687 µM |
| C/C(=N/c1ccccc1/N=C(\C)c1ccccc1)c1ccccc1 | 1760 µM | 1920 µM | 1600 µM | 2080 µM | 1760 µM |
| Nc1cccc2cccc(N)c12 | 3160 µM | 3792 µM | 3476 µM | 4108 µM | 4108 µM |
| COc1ccc(/N=C(C)\C(C)=N\c2ccc(OC)cc2)cc1 | 1855 µM | 2193 µM | 1518 µM | 2361 µM | 2024 µM |
| Nc1ccccc1N | 5086 µM | 6010 µM | 5548 µM | 6473 µM | 6010 µM |
| O=C(O)c1cn(C2CC2)c2cc(N3CCNCC3)c(F)cc2c1=O [CIPROFLOXACIN] | 1.63 µM | 1.36 µM | 1.09 µM | 1.36 µM | 1.63 µM |
| CCN1CCN(c2cc3c(cc2F)c(=O)c(C(=O)O)cn3C2CC2)CC1 [ENROFLOXACIN] | 1.95 µM | 1.39 µM | 3.9 µM | 1.39 µM | 1.67 µM |
| NCCN [ETHYLENEDIAMINE] | 8319 µM | 10815 µM | 9151 µM | 10815 µM | 9983 µM |
| COc1c(N2CCNC(C)C2)c(F)cc2c(=O)c(C(=O)O)cn(C3CC3)c12 (stereo not given) [GATIFLOXACIN] | 5.06 µM | 1.01 µM | 4 µM | 2.93 µM | 2.93 µM |
| C[C@H]1COc2c(N3CCN(C)CC3)c(F)cc3c(=O)c(C(=O)O)cn1c23.C[C@H]1COc2c(N3CCN(C)CC3)c(F)cc3c(=O)c(C(=O)O)cn1c23.O [LEVOFLOXACIN] | 1.66 µM | 1.66 µM | 2.21 µM | 0.97 µM | 1.67 µM |
| CCn1cc(C(=O)O)c(=O)c2cc(F)c(N3CCNCC3)cc21 [NORFLOXACIN] | 2.5 µM | 3.76 µM | 2.51 µM | 2.82 µM | 4.07 µM |
| CC1COc2c(N3CCN(C)CC3)c(F)cc3c(=O)c(C(=O)O)cn1c23 (stereo not given) [OFLOXACIN] | 1.94 µM | 2.21 µM | 1.38 µM | 1.38 µM | 1.66 µM |
| CCn1cc(C(=O)O)c(=O)c2cc(F)c(N3CCN(C)CC3)cc21 [PEFLOXACIN] | 2.1 µM | 5.7 µM | 2.4 µM | 2.7 µM | 5.1 µM |
| C[C@@H]1CN(c2c(F)c(N)c3c(=O)c(C(=O)O)cn(C4CC4)c3c2F)C[C@H](C)N1 [SPARFLOXACIN] | 1.27 µM | 1.53 µM | 2.04 µM | 1.27 µM | 1.53 µM |
